Measurements: ChEMBL document CHEMBL1152161, “A facile synthesis, antibacterial, and antitubercular studies of some piperidin-4-one and tetrahydropyridine derivatives” (2008)
≈ marks a conversion by molar mass, not a printed value. Calls of active or inactive are those of the source. The rule behind the calls is not given here.

Legend:
Staphylococcus aureus [1] = experiment: Antibacterial activity against Staphylococcus aureus by broth micro dilution method; assay type: functional
In short: (§1)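 MIC90 was found by broth microdilution following NCCLS methods. Compounds were tested up to a top concentration of […]. Linezolid and trovafloxacin served as positive controls and DMSO as the negative control.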

Enterococcus faecalis [2] = experiment: Antibacterial activity against vancomycin-resistant Enterococcus faecalis by broth micro dilution method; assay type: functional
In short: (§2)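 MIC90 was determined by broth microdilution following NCCLS methods. Linezolid and trovafloxacin were run as positive controls, with DMSO as the negative control. Compounds were tested up to a top concentration of 128.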

Haemophilus influenzae [3] = experiment: Antibacterial activity against Haemophilus influenzae by broth micro dilution method; assay type: functional; in short: as §1
Moraxella catarrhalis [4] = experiment: Antibacterial activity against Moraxella catarrhalis by broth micro dilution method; assay type: functional; in short: as §1
Escherichia coli [5] = experiment: Antibacterial activity against Escherichia coli LCB0012 by broth micro dilution method; assay type: functional; in short: as §1
Escherichia coli [6] = experiment: Antibacterial activity against Escherichia coli LCB0011 by broth micro dilution method; assay type: functional; in short: as §1
Enterococcus faecalis [7] = experiment: Antibacterial activity against Enterococcus faecalis by broth micro dilution method; assay type: functional; in short: as §1
Enterococcus faecium [8] = experiment: Antibacterial activity against vancomycin-resistant Enterococcus faecium by broth micro dilution method; assay type: functional; details: Enterococcus faecium; in short: as §2
Enterococcus faecalis [9] = experiment: Antibacterial activity against vancomycin and linezolid-resistant Enterococcus faecalis by broth micro dilution method; assay type: functional; in short: as §2
[10] = system: Staphylococcus epidermidis; experiment: Antibacterial activity against Staphylococcus epidermidis by broth micro dilution method; assay type: functional; in short: as §2
Pseudomonas aeruginosa [11] = experiment: Antibacterial activity against Pseudomonas aeruginosa by broth micro dilution method; assay type: functional; in short: as §1
Klebsiella pneumoniae [12] = experiment: Antibacterial activity against Klebsiella pneumoniae by broth micro dilution method; assay type: functional; in short: as §1
Staphylococcus aureus [13] = experiment: Antibacterial activity against methicillin-resistant Staphylococcus aureus by broth micro dilution method; assay type: functional; in short: as §2
Escherichia coli [14] = experiment: Antibacterial activity against Escherichia coli LCB0010 by broth micro dilution method; assay type: functional; in short: as §1
Enterococcus faecium [15] = experiment: Antibacterial activity against Enterococcus faecium by broth micro dilution method; assay type: functional; in short: as §1
Escherichia coli [16] = experiment: Antibacterial activity against Escherichia coli LCB0012 at 128 ug/mL by broth micro dilution method; assay type: functional, organism-based
[17] = system: Mycobacterium tuberculosis; experiment: Antitubercular activity against Mycobacterium tuberculosis H37Rv ATCC 27294 by radiometric respiratory technique; assay type: functional
[18] = system: Mycobacterium tuberculosis; experiment: Antitubercular potency, ratio of Rifampicin MIC to drug MIC against Mycobacterium tuberculosis H37Rv ATCC 27294; assay type: functional
[19] = system: Staphylococcus epidermidis; experiment: Antibacterial activity against methicillin-resistant Staphylococcus epidermidis by broth micro dilution method; assay type: functional; in short: as §2
Escherichia coli [20] = experiment: Antibacterial activity against Escherichia coli LCB0010 at 128 ug/mL by broth micro dilution method; assay type: functional, organism-based
Pseudomonas aeruginosa [21] = experiment: Antibacterial activity against Pseudomonas aeruginosa at 128 ug/mL by broth micro dilution method; assay type: functional, organism-based
[22] = system: Mycobacterium tuberculosis; experiment: Antitubercular potency, ratio of Isoniazid MIC to drug MIC against Mycobacterium tuberculosis H37Rv ATCC 27294; assay type: functional
Haemophilus influenzae [23] = experiment: Antibacterial activity against Haemophilus influenzae at 128 ug/mL by broth micro dilution method; assay type: functional, organism-based
Escherichia coli [24] = experiment: Antibacterial activity against Escherichia coli LCB0011 at 128 ug/mL by broth micro dilution method; assay type: functional, organism-based
Klebsiella pneumoniae [25] = experiment: Antibacterial activity against Klebsiella pneumoniae at 128 ug/mL by broth micro dilution method; assay type: functional, organism-based
[26] = system: Staphylococcus epidermidis; experiment: Antibacterial activity against Staphylococcus epidermidis at 128 ug/mL by broth micro dilution method; assay type: functional, organism-based
Enterococcus faecium [27] = experiment: Antibacterial activity against Enterococcus faecium at 128 ug/mL by broth micro dilution method; assay type: functional, organism-based
Enterococcus faecalis [28] = experiment: Antibacterial activity against vancomycin and linezolid-resistant Enterococcus faecalis at 128 ug/mL by broth micro dilution method; assay type: functional, organism-based; in short: as §2
Staphylococcus aureus [29] = experiment: Antibacterial activity against Staphylococcus aureus at 128 ug/mL by broth micro dilution method; assay type: functional, organism-based
Moraxella catarrhalis [30] = experiment: Antibacterial activity against Moraxella catarrhalis at 128 ug/mL by broth micro dilution method; assay type: functional, organism-based
Enterococcus faecalis [31] = experiment: Antibacterial activity against vancomycin-resistant Enterococcus faecalis at 128 ug/mL by broth micro dilution method; assay type: functional, organism-based; in short: as §2
Enterococcus faecium [32] = experiment: Antibacterial activity against vancomycin-resistant Enterococcus faecium at 128 ug/mL by broth micro dilution method; assay type: functional, organism-based; in short: as §2
[33] = system: Mycobacterium tuberculosis; experiment: Antitubercular activity against Mycobacterium tuberculosis H37Rv ATCC 27294 at 256 ug/mL by radiometric respiratory technique; assay type: functional, organism-based
[34] = system: Staphylococcus epidermidis; experiment: Antibacterial activity against methicillin-resistant Staphylococcus epidermidis at 128 ug/mL by broth micro dilution method; assay type: functional, organism-based; in short: as §2

Row | Compound | MIC90 (Staphylococcus aureus [1]) [mg/L] | MIC90 (Enterococcus faecalis [2]) [mg/L] | MIC90 (Moraxella catarrhalis [4]) [mg/L] | MIC90 (Escherichia coli [6]) [mg/L] | MIC90 (Enterococcus faecalis [7]) [mg/L] | MIC90 (Enterococcus faecium [8]) [mg/L] | MIC90 (Enterococcus faecalis [9]) [mg/L] | MIC90 [10] [mg/L] | MIC90 (Pseudomonas aeruginosa [11]) [mg/L] | MIC90 (Klebsiella pneumoniae [12]) [mg/L] | MIC90 (Staphylococcus aureus [13]) [mg/L] | MIC90 (Enterococcus faecium [15]) [mg/L] | Activity (Escherichia coli [16]) | MIC [17] [mg/L] | Ratio [18] | MIC90 [19] [mg/L] | Activity (Escherichia coli [20]) | Activity (Pseudomonas aeruginosa [21]) | Ratio [22] | Activity (Haemophilus influenzae [23]) | further results
1 | N[C@@H]1[C@H]2CN(c3nc4c(cc3F)c(=O)c(C(=O)O)cn4-c3ccc(F)cc3F)C[C@@H]12 [TROVAFLOXACIN] | < 0.0625 | 8 (≈ 19.2 µM) | < 0.0625 | < 0.0625 | 0.128 (≈ 0.307 µM) | 8 (≈ 19.2 µM) | 16 (≈ 38.4 µM) | < 0.0625 | 0.125 (≈ 0.3 µM) | 0.125 (≈ 0.3 µM) | 1 (≈ 2.4 µM) | 64 (≈ 154 µM) |  |  |  |  |  |  |  |  | MIC90 (Haemophilus influenzae [3]): < 0.0625 mg/L; MIC90 (Escherichia coli [5]): < 0.0625 mg/L; MIC90 (Escherichia coli [14]): < 0.0625 mg/L
2 | CCOC(=O)C1=C(OS(=O)(=O)c2ccc([N+](=O)[O-])cc2)CC(c2ccccc2)N(C(=O)CCl)C1c1ccccc1 (stereo not given) | 16 (≈ 27.3 µM) | 32 (≈ 54.7 µM) | 32 (≈ 54.7 µM) | 128 (≈ 219 µM) | 16 (≈ 27.3 µM) | 16 (≈ 27.3 µM) | 64 (≈ 109 µM) | 64 (≈ 109 µM) |  | 64 (≈ 109 µM) | 64 (≈ 109 µM) | 32 (≈ 54.7 µM) | inactive | 16 (≈ 27.3 µM) | 200 | 64 (≈ 109 µM) | inactive | inactive | 1.56 | inactive | 
3 | CCOC(=O)C1=C(O)CC(c2ccccc2)N(C(=O)CCl)C1c1ccccc1 (stereo not given) | 32 (≈ 80 µM) | 64 (≈ 160 µM) | 32 (≈ 80 µM) |  | 32 (≈ 80 µM) | 16 (≈ 40 µM) | 32 (≈ 80 µM) | 64 (≈ 160 µM) | 64 (≈ 160 µM) |  | 64 (≈ 160 µM) | 64 (≈ 160 µM) | inactive | 16 (≈ 40 µM) | 200 | 128 (≈ 320 µM) | inactive |  | 1.56 | inactive | Activity (Escherichia coli [24]): inactive; Activity (Klebsiella pneumoniae [25]): inactive
4 | CCOC(=O)C1=C(OS(=O)(=O)c2cccc([N+](=O)[O-])c2)CC(c2ccccc2)N(C(=O)CCl)C1c1ccccc1 (stereo not given) |  |  |  |  | 128 (≈ 219 µM) |  |  |  |  |  | 128 (≈ 219 µM) |  | inactive |  |  |  | inactive | inactive |  | inactive | Activity [26]: inactive; Activity (Enterococcus faecium [27]): inactive; Activity (Enterococcus faecalis [28]): inactive; Activity (Escherichia coli [24]): inactive; Activity (Staphylococcus aureus [29]): inactive; Activity (Klebsiella pneumoniae [25]): inactive; Activity (Moraxella catarrhalis [30]): inactive; Activity (Enterococcus faecalis [31]): inactive; Activity (Enterococcus faecium [32]): inactive; Activity [33]: inactive; Activity [34]: inactive
